Measured values collected from several papers.
TAOK1: Serine/threonine-protein kinase TAO1 (TAOK1, Homo sapiens, UniProt Q7L7X3)
TYK2: Non-receptor tyrosine-protein kinase TYK2 (TYK2, Homo sapiens, UniProt P29597)
NPY1R: Neuropeptide Y receptor type 1 (NPY1R, Homo sapiens, UniProt P25929)
MC1R: Melanocyte-stimulating hormone receptor (MC1R, Homo sapiens, UniProt Q01726)
TYK2 JH1: Non-receptor tyrosine-protein kinase TYK2, JH1 (TYK2, Homo sapiens, UniProt P29597)

C[C@]1(O)CCCN(c2nc(Nc3ccc(S(=O)(=O)N[C@H]4CC[C@H](CN5CCN(c6ccc(C7CCC(=O)NC7=O)cc6F)CC5)CC4)cc3Cl)ncc2C(F)(F)F)C1 (stereo partly drawn) — remaining binding (TAOK1; binding, competition with immobilised ligand; 1 µM): 91%
COc1ccc2oc(-c3ccc4nc(N)oc4c3)c/c(=N\c3ccccc3NC(=O)CCN)c2c1 — remaining binding (TYK2; binding; 1 µM): 111%
NC/C(=C\F)COc1cccc(Cn2c(=S)[nH]c(=O)c3[nH]cnc32)c1 — inhibition (NPY1R; ligand displacement, radioligand; 10 µM): < 50%
CCCC[C@H](NC(C)=O)C(=O)N[C@@H](C)C(=O)N[C@@H](Cc1c[nH]cn1)C(=O)N[C@@H](Cc1ccccc1)C(=O)N[C@@H](CCCNC(=N)N)C(=O)N[C@H](Cc1c[nH]c2ccccc12)C(=O)N[C@@H](CC(=O)O)C(=O)N[C@@H](CCCNC(=N)N)C(=O)N[C@@H](Cc1ccccc1)C(=O)N[C@@H](C(=O)N1CCC[C@@H]1C(N)=O)C(C)C — Emax (MC1R; cAMP, agonist): 100%
N#Cc1ccc(NC(=O)Nc2ccccc2)cc1 — remaining binding (TYK2 JH1; cell-free assay, competition with immobilised ligand; 25 µM): 99%
CC(=O)N[C@@H](CCCNC(=N)N)C(=O)N[C@H]1CSSC[C@@H](C(N)=O)NC(=O)[C@H](Cc2c[nH]c3ccccc23)NC(=O)[C@H](CCCNC(=N)N)NC(=O)[C@@H](Cc2ccccc2)NC(=O)[C@H](Cc2c[nH]cn2)NC(=O)[C@@H](C)NC1=O — Emax (Melanocortin receptor 3 (MC3R, Homo sapiens, UniProt P41968); cAMP, agonist; CHO-K1): 88%
C#Cc1cc(-c2cc(Nc3nc(N[C@@H](C)c4ccc(F)cn4)ncc3Cl)n[nH]2)ccc1C=O — inhibition (TYK2; enzyme activity, inhibitor; 0.2 µM): 67.2%
Cc1cc2c(C(N)=O)c(N)n(-c3c(C)ccc(O)c3C)c2nc1C — inhibition (Serine/threonine-protein kinase B-raf (BRAF, Homo sapiens, UniProt P15056); enzyme activity, inhibitor, ADP detection; 0.3704 µM): 84%
Cc1cc(O)c(-c2ccc([C@@H](C)CN(C)C)cc2)c2c1[nH]c(=O)c1sccc12 — inhibition (Cyclin-dependent kinase 6 (CDK6, Homo sapiens, UniProt Q00534); enzyme activity, inhibitor; 0.1 µM): 1.19%
C1=C/COCc2cc(ccc2OCCN2CCCC2)Nc2nccc(n2)-c2cccc(c2)COC/1 — remaining signal (TYK2 JH1; cell-free assay; 0.1 µM): 52%
CCN1/C(=C/C(C)=O)Sc2ccc(F)cc21 — inhibition (Adenosine receptor A3 (ADORA3, Homo sapiens, UniProt P0DMS8); ligand displacement, radioligand; 10 µM): 12.4%
Cc1cc(F)cc2c(CCC(=O)N[C@@H]3C(=O)NC[C@H]3O)c(-c3ccc(F)cc3)[nH]c12 — inhibition (NPY1R; cell-free assay; 10 µM): 1%
CCCC[C@H](NC(C)=O)C(=O)N[C@H]1CC(=O)NCCCC[C@@H](C(=O)N2CCC[C@@H]2C(=O)N[C@@H](C(=O)N2CCC[C@@H]2C(N)=O)C(C)C)NC(=O)[C@H](Cc2c[nH]c3ccccc23)NC(=O)[C@H](CCCNC(=N)N)NC(=O)[C@@H](Cc2ccccc2)NC(=O)[C@@H]2CCCN2C1=O — Emax (MC1R; cAMP, agonist): 102%
CCCCC(=O)Nc1ccc(-c2ccc3ncn(CCC)c(=O)c3c2)cn1 — remaining binding (Proto-oncogene tyrosine-protein kinase ROS (ROS1, Homo sapiens, UniProt P08922); binding, competition with immobilised ligand; 0.5 µM): 89%
C[C@]1(O)CCCN(c2nc(Nc3ccc(S(=O)(=O)N[C@H]4CC[C@H](CN5CCN(c6ccc(C7CCC(=O)NC7=O)cc6F)CC5)CC4)cc3F)ncc2C(F)(F)F)C1 (stereo partly drawn) — remaining binding (TAOK1; binding, competition with immobilised ligand; 1 µM): 63%
